Results on 14 molecules are retold here after ChEMBL document CHEMBL1130326, “Anti-Helicobacter pylori agents. 1. 2-(Alkylguanidino)-4-furylthiazoles and related compounds” (1997).

One test deals with Rattus norvegicus. Put plainly: inhibition of histamine stimulated gastric secretion in lumen perfused stomach of anesthetized rats at 1 mg/kg intravenously. Particulars: route intravenous. Type of test: functional. A digest of the protocol:
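Abdomen opened; gastric lumen perfused with saline throughout. Secretion stimulated by iv histamine infusion, 3 mg/kg/h. Perfusate acid titrated with 25 mM NaOH by autotitrator. n = 2.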

The species entered for another test is Cavia porcellus. Put plainly: inhibition of the histamine stimulated […] response in the isolated guinea pig right atrium at 1x 10 e-6 g/mL. Format: functional, Cardiac atrium. A digest of the protocol: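 Isolated atrium; beating rate and contraction amplitude recorded via transducer and polygraph. Histamine hydrochloride 1 × 10^-6 g/mL added to bath and rate increase measured. Percent inhibition from histamine-induced rate increases before versus 30 min after compound.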

For test [1], the system named is Helicobacter pylori. Put plainly: Evaluated for antimicrobial activity against Helicobacter pylori. Format: functional. The essentials: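 Agar dilution. Test strain precultured on Brucella agar with 3% horse serum and 2% starch, 37 °C, 3 days. Suspended in buffered saline to McFarland no. 1, diluted 10²-fold, then spotted by multipoint replicator onto Brucella agar plus 7% lysed horse blood carrying serial 2-fold drug dilutions. Incubated 37 °C, 3 days, 10% CO₂. MIC taken as lowest concentration stopping macroscopic colonial growth.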

In test [2] the test system is Helicobacter pylori. Put plainly: minimum inhibitory concentration was determined against Helicobacter pylori. the value in parentheses is range. Type of test: functional, organism-based. A digest of the protocol:
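Agar dilution. Test strain precultured on Brucella agar with 3% horse serum and 2% starch, 37 °C, 3 days. Suspended in buffered saline to McFarland no. 1, diluted 10²-fold, then spotted by multipoint replicator onto Brucella agar plus 7% lysed horse blood carrying serial 2-fold drug dilutions. Incubated 37 °C, 3 days, 10% CO₂. MIC taken as lowest concentration stopping macroscopic colonial growth. Mean and range from 10 strains (8001, 8003, 8004, 8007, 8008, 8009, 8011, 9005, FP1530, FP1532).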

≈ marks a conversion by molar mass, not a printed value.

In the test on Rattus norvegicus, `CC/N=C(\N)Nc1nc(-c2ccc(CNC(C)=O)o2)cs1` gave an inhibition in vivo at 1 mg/kg of 79%. The same molecule displayed an Inhibition in the test listed under Cavia porcellus of 51%. This molecule gave an MIC with Helicobacter pylori [1] of 3.13 µg/mL (≈ 10.2 µM).
In turn, `CC(=O)NCc1ccc(-c2nc(N=C(N)N)sc2C)o1` returned an inhibition in vivo at 1 mg/kg in the test on Rattus norvegicus of 3%. The molecule further showed an Inhibition in the test listed under Cavia porcellus of 10%. In the test on Helicobacter pylori [1], the MIC was found to be 76 µg/mL (≈ 259 µM).
In the test on Helicobacter pylori [1], `Cc1ncc([N+](=O)[O-])n1CCO` [METRONIDAZOLE] displayed an MIC of 5.4 µg/mL (≈ 31.6 µM).
In the test on Rattus norvegicus, `CC(=O)NCc1ccc(-c2csc(CN(C)C)n2)o1` showed an inhibition in vivo at 1 mg/kg of 4%. The same molecule yielded an Inhibition in the test listed under Cavia porcellus of 6%. The same molecule showed an MIC with Helicobacter pylori [1] above 200 µg/mL.
Turning to `CCCC/N=C(\N)Nc1nc(-c2ccc(CNC(C)=O)o2)cs1`, the inhibition in vivo at 1 mg/kg with Rattus norvegicus stood at 45%. This molecule also displayed an Inhibition in the test filed under Cavia porcellus of 78%. This molecule returned an MIC against Helicobacter pylori [1] of 0.21 µg/mL (≈ 0.626 µM).
`CCC/N=C(\N)Nc1nc(-c2ccc(CNC(C)=O)o2)cs1` yielded an inhibition in vivo at 1 mg/kg in the test with Rattus norvegicus of 97%. Moreover, in the test listed under Cavia porcellus, the Inhibition is reported as 81%. Further, the MIC in the test with Helicobacter pylori [1] worked out at 1.67 µg/mL (≈ 5.2 µM).
BISMUTH SUBCITRATE: the MIC in the test on Helicobacter pylori [2] came to 18 µg/mL.
`CCCCCC/N=C(\N)Nc1nc(-c2ccc(CNC(C)=O)o2)cs1` came in with an inhibition in vivo at 1 mg/kg with Rattus norvegicus of 44%. The Inhibition in the test filed under Cavia porcellus is recorded as 79%. In the test on Helicobacter pylori [1], it took 0.11 µg/mL (≈ 0.303 µM) to inhibit growth (MIC).
As to `CC(=O)NCc1ccc(-c2csc(N/C(N)=N/C(C)C)n2)o1`, the inhibition in vivo at 1 mg/kg in the test with Rattus norvegicus came out at 32%. Moreover, in the test listed under Cavia porcellus, the Inhibition is listed as 27%. Also, it took 2.9 µg/mL (≈ 9.02 µM) to inhibit growth against Helicobacter pylori [1] (MIC).
Molecule `CCCCNC(=O)Nc1nc(-c2ccc(CNC(C)=O)o2)cs1` had an inhibition in vivo at 1 mg/kg with Rattus norvegicus of 9%. The molecule also showed an Inhibition in the test filed under Cavia porcellus of 0%. In the test on Helicobacter pylori [1], this molecule came in with an MIC above 100 µg/mL.
The like results for `CC(=O)NCc1ccc(-c2csc(NC3=NCCN3)n2)o1` were, in that order, 18%, 8% and above 100 µg/mL.
For `CC(=O)NCc1ccc(-c2csc(/N=C(\N)S)n2)o1` the same measures were 11%, 0% and above 200 µg/mL.
Regarding `C/N=C(\N)Nc1nc(-c2ccc(CNC(C)=O)o2)cs1`, in the test with Rattus norvegicus, the inhibition in vivo at 1 mg/kg was 24%. The molecule also gave an Inhibition in the test filed under Cavia porcellus of 25%. For the same molecule, in the test with Helicobacter pylori [1], inhibition of growth (MIC) required 12.5 µg/mL (≈ 42.6 µM).
For `CN/C(=N\CCSCc1nc[nH]c1C)NC#N` [CIMETIDINE] the same measures were 53%, 43% and 1130 µg/mL (≈ 4480 µM).
